The results in this text go back to ChEMBL document CHEMBL4706768, “Discovery of Potent, Selective Triazolothiadiazole-Containing c-Met Inhibitors” (ACS Med Chem Lett, 2021).

By IC50 is commonly meant the concentration that gives 50% inhibition. One may read the Ki as the dissociation constant of the complex between target and ligand, obtained from inhibition or displacement. For orientation: clearance means the volume of plasma or blood freed of the substance per unit of time. The term half-life denotes the time in which the quantity being followed falls by half. A word on the Cmax: it is the peak of the concentration-time curve. Usually bioavailability stands for the share of a dose that reaches the circulation, judged against a reference dose that is usually intravenous. A word on the T/C: it is the result in the treated group divided by that in the control group, in per cent.

In data set [1] the target is T1, Hepatocyte growth factor receptor (Homo sapiens, UniProt P08581). Kind of data set: Inhibition of c-MET in human SNU-5 cells measured after 6 hrs by steady-glo luciferase reporter gene assay. In kind it is cell-based.
Data set [2] concerns the target cGMP-inhibited 3',5'-cyclic phosphodiesterase 3A (Homo sapiens, UniProt Q14432). Kind of data set: Inhibition of recombinant human N-terminal GST/His-tagged PDE3A (669 to 1141 residues) expressed in baculovirus infected Sf9 insect cells using iFL-cAMP as substrate preincubated for 15 mins followed by substrate addition and measured after 40 mins by fluorescence assay.

For another data set, the species on record is Homo sapiens. Kind of data set: Selectivity ratio of IC50 for inhibition of recombinant human N-terminal GST/His-tagged PDE3A (669 to 1141 residues) expressed in baculovirus infected Sf9 insect cells to IC50 for inhibition of c-MET in human SNU-5 cells.
A short description of data set [3]: Stability in rat hepatocytes after 30 mins. The conditions noted are these: read-out: Stabilty. In kind it is ADME, cell-based, Hepatocyte.
A short description of data set [4]: Stability in human liver microsomes after 30 mins. A general note: Liver microsomes are a subcellular fraction often used to study metabolism.
The nature of data set [5]: Stability in rat liver microsomes after 30 mins.
The target of data set [6] is T1, Hepatocyte growth factor receptor. Kind of data set: Inhibition of c-Met (unknown origin) using poly Glu-Tyr as substrate preincubated for 10 mins followed by ATP addition by phosphoenolpyruvate/pyruvate kinase/lactate dehydrogenase coupled radiometric assay.
Data set [7] is described as follows: Clearance in rat at 0.9 mg/kg, iv. In kind it is ADME, organism-based. The conditions noted are these: in vivo. In short, it runs like this: (§1)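 Rats received IV 0.9 mpk or PO 2.6 mpk, the oral dose formulated in 0.5% MC/0.1% Tween 80. PK parameters were derived from the IV and PO dosing arms.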
The nature of data set [8]: Volume of distribution at steady state in rat at 0.9 mg/kg, iv. In kind it is ADME, organism-based. As to conditions: in vivo, read-out: Vdss. In short, it runs like this: as §1
A short description of data set [9]: Half life in rat at 0.9 mg/kg, iv. As to conditions: in vivo. In kind it is ADME, organism-based. In short, it runs like this:
as §1

Data set [10] can be described thus: Cmax in rat at 2.6 mg/kg, po. The arrangement: route oral, dose 2.6 mg/kg. In kind it is ADME, organism-based. The conditions noted are these: in vivo. In short, it runs like this:
as §1

Data set [11] can be described thus: AUC in rat at 2.6 mg/kg, po. In kind it is ADME, organism-based. The arrangement: dose 2.6 mg/kg. The conditions noted are these: in vivo. In short, it runs like this: as §1
Data set [12] can be described thus: Oral bioavailability in rat at 2.6 mg/kg. In kind it is ADME, organism-based. As to conditions: in vivo. In short, it runs like this:
as §1

Data set [13] can be described thus: Clearance in mouse at 0.8 mg/kg, iv. In kind it is ADME, organism-based. As to conditions: in vivo. In short, it runs like this:
(§2)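 Mice received IV 0.8 mpk or PO 13 mpk, the oral dose in 0.5% MC/0.1% Tween 80 vehicle. Parameters came from the respective IV or PO dosing.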

Data set [14] in a line: Volume of distribution at steady state in mouse at 0.8 mg/kg, iv. In kind it is ADME, organism-based. The conditions noted are these: in vivo, read-out: Vdss. In short, it runs like this: as §2
Data set [15] in a line: Half life in mouse at 0.8 mg/kg, iv. The conditions noted are these: in vivo. In kind it is ADME, organism-based. In short, it runs like this: as §2
The nature of data set [16]: Cmax in mouse at 13 mg/kg, po. In kind it is ADME, organism-based. Details: route oral, dose 13 mg/kg. As to conditions: in vivo. In short, it runs like this: as §2
A short description of data set [17]: AUC in mouse at 13 mg/kg, po. Details: dose 13 mg/kg. As to conditions: in vivo. In kind it is ADME, organism-based. In short, it runs like this:
as §2

The nature of data set [18]: Oral bioavailability in mouse at 13 mg/kg. In kind it is ADME, organism-based. The conditions noted are these: in vivo. In short, it runs like this: as §2
The nature of data set [19]: Clearance in dog at 0.8 mg/kg, iv. In kind it is ADME, organism-based, Canis lupus familiaris. The conditions noted are these: in vivo. In short, it runs like this: (§3)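 For dogs, dosing was IV 0.8 mpk or PO 12 mpk, the oral formulation being 30% PG/10% Solutol/1% HPMC-AS. IV and PO parameters were obtained from the corresponding arms.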
The nature of data set [20]: Volume of distribution at steady state in dog at 0.8 mg/kg, iv. In kind it is ADME, organism-based, Canis lupus familiaris. As to conditions: in vivo, read-out: Vdss. In short, it runs like this:
as §3

Data set [21] can be described thus: Half life in dog at 0.8 mg/kg, iv. In kind it is ADME, organism-based, Canis lupus familiaris. As to conditions: in vivo. In short, it runs like this: as §3
Data set [22] is described as follows: Cmax in dog at 12 mg/kg, po. In kind it is ADME, organism-based, Canis lupus familiaris. Details: route oral, dose 12 mg/kg. As to conditions: in vivo. In short, it runs like this: as §3
Data set [23] is described as follows: AUC in dog at 12 mg/kg, po. In kind it is ADME, organism-based, Canis lupus familiaris. The arrangement: dose 12 mg/kg. The conditions noted are these: in vivo. In short, it runs like this: as §3
Data set [24] is described as follows: Oral bioavailability in dog at 12 mg/kg. In kind it is ADME, organism-based, Canis lupus familiaris. As to conditions: in vivo. In short, it runs like this:
as §3

Data set [25] can be described thus: Clearance in monkey at 0.9 mg/kg, iv. The conditions noted are these: rhesus monkey, in vivo. In kind it is ADME, organism-based, Macaca mulatta.
Data set [26] can be described thus: Volume of distribution at steady state in monkey at 0.9 mg/kg, iv. The conditions noted are these: rhesus monkey, in vivo, read-out: Vdss. In kind it is ADME, organism-based, Macaca mulatta.
Data set [27] can be described thus: Half life in monkey at 0.9 mg/kg, iv. In kind it is ADME, organism-based, Macaca mulatta. As to conditions: rhesus monkey, in vivo.
Data set [28] concerns SNU-5. Kind of data set: Antitumor activity against human SNU-5 cells xenografted in SCID mouse assessed as tumor regression measured 38 days post tumor implantation. In kind it is functional. In short, it runs like this: (§4)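 SCID mice carrying SNU-5 tumors were dosed at 3, 10 or 30 mpk. Tumor growth was compared with untreated controls as T/C. Body weight was followed through the dosing regimen.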

Data set [29] deals with SNU-5. Kind of data set: Antitumor activity against human SNU-5 cells xenografted in SCID mouse assessed as tumor regression at 30 mg/kg qd measured 38 days post tumor implantation relative to control. In kind it is functional. In short, it runs like this: as §4
In data set [30] the test system is SNU-5. Kind of data set: Antitumor activity against human SNU-5 cells xenografted in SCID mouse assessed as tumor growth at 3 mg/kg qd measured 38 days post tumor implantation relative to control. In kind it is functional. In short, it runs like this:
as §4

In data set [31] the test system is SNU-5. Kind of data set: Antitumor activity against human SNU-5 cells xenografted in SCID mouse assessed as tumor growth at 10 mg/kg qd measured 38 days post tumor implantation relative to control. In kind it is functional. In short, it runs like this:
as §4

Data set [32] is described as follows: Toxicity in human SNU-5 cells xenografted SCID mouse assessed as body weight loss at 30 mg/kg qd. In kind it is organism-based. As to conditions: in vivo. In short, it runs like this: as §4
A short description of data set [33]: Unbound intrinsic clearance in human hepatocytes assessed per million cells. In kind it is ADME, cell-based, Hepatocyte.
The nature of data set [34]: Unbound intrinsic clearance in mouse hepatocytes assessed per million cells. In kind it is ADME, cell-based, Hepatocyte.
Data set [35] can be described thus: Clearance in rat at 1 mg/kg, iv. In kind it is ADME, organism-based. As to conditions: in vivo.
Data set [36] is described as follows: Half life in rat at 1 mg/kg, iv. In kind it is ADME, organism-based. The conditions noted are these: in vivo.

T1 sequence (P08581 whole entry, the tested form may be a part): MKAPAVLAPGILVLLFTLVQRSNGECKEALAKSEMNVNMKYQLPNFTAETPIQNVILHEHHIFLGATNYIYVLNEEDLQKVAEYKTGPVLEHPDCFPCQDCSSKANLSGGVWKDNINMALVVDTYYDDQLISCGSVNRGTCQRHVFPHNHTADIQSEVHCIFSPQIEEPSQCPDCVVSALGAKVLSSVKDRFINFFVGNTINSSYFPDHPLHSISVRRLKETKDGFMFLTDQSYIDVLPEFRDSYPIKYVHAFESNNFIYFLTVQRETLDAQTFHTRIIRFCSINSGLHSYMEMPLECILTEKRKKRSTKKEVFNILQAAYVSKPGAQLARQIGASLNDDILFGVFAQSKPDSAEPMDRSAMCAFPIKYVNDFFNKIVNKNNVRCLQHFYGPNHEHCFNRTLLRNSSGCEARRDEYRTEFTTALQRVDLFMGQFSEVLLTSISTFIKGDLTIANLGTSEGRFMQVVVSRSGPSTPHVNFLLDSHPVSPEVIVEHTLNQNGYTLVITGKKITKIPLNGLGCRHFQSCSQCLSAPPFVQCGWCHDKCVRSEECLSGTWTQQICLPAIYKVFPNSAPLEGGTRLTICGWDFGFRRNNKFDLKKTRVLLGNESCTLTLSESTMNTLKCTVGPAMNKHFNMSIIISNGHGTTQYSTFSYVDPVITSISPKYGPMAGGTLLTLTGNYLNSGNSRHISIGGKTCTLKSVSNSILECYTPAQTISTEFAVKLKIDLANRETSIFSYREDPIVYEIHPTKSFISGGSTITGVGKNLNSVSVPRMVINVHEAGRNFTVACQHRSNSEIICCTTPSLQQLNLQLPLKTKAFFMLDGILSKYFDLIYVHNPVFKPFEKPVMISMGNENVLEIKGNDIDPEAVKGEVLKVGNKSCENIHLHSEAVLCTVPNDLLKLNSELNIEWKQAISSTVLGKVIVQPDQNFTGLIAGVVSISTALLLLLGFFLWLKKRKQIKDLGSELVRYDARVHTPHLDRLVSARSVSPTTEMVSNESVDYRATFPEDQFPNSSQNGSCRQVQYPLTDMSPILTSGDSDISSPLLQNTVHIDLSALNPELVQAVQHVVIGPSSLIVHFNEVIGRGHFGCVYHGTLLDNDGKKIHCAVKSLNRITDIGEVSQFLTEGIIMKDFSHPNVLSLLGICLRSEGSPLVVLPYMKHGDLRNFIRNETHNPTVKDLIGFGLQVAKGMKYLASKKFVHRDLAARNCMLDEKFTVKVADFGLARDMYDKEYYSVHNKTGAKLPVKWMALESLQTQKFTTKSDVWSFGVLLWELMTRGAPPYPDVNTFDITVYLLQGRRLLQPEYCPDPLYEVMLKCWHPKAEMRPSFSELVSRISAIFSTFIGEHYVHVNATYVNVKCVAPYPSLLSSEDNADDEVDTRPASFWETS
Sequence of cGMP-inhibited 3',5'-cyclic phosphodiesterase 3A (Q14432 whole entry, the tested form may be a part): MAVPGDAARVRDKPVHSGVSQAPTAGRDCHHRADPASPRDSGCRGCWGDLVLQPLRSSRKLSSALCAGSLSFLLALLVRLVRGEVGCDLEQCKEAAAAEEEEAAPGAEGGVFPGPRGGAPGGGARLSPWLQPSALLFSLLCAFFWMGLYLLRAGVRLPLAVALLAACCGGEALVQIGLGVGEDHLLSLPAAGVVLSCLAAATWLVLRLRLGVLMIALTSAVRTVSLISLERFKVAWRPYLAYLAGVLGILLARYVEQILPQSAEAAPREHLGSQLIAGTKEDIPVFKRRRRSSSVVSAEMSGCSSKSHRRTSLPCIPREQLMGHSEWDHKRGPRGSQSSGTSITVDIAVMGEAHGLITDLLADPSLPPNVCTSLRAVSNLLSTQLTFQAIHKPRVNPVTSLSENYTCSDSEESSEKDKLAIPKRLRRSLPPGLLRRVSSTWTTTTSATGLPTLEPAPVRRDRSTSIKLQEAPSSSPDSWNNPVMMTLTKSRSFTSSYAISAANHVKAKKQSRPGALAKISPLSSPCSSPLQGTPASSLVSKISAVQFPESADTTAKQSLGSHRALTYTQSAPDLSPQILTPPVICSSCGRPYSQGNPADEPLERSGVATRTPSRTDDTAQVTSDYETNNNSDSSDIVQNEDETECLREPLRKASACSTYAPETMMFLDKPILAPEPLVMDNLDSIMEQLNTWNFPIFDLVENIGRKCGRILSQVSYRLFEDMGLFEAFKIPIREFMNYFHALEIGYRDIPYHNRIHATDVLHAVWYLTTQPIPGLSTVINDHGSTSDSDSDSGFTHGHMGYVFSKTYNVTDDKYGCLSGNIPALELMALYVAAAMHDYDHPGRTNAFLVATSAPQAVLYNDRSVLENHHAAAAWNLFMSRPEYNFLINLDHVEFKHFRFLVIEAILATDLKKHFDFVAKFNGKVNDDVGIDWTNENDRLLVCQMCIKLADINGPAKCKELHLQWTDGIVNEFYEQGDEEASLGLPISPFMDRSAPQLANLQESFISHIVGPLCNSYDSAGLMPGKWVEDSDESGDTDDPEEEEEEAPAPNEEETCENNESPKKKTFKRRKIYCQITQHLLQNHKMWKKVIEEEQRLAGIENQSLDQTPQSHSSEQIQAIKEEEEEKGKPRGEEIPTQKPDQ

For `Cc1nn(C)cc1-c1nn2c([C@@H](C)c3ccc4ncccc4c3)nnc2s1`, the values for the IC50 in data set [1] and in data set [2] were 0.003 µM and 0.1 µM, respectively. In addition, in the data set filed under Homo sapiens, the Ratio IC50 came out at 33.

For the compound `Clc1cccc(Nc2nn3c(Cc4ccc5c(c4)OCO5)nnc3s2)c1`, the remaining at 0.5 h in data set [3] stood at 64%.

Regarding `Oc1cccc(Cc2nnc3sc(Nc4cccc(Cl)c4)nn23)c1`, the remaining at 0.5 h in [3] amounted to 55%.

In the case of `Clc1cccc(Nc2nn3c(Cn4ccc5ncccc54)nnc3s2)c1`, the remaining at 0.5 h in data set [3] amounted to 60%.

Regarding `Oc1ccc(Cc2nnc3n2N=C(c2ccc(F)cc2)CS3)cc1`, the remaining at 0.5 h amounted to 73% in [4] and 2.6% in data set [5].

On to `Oc1ccc(Cc2nnc3sc(Nc4ccccc4)nn23)cc1`, for which the remaining at 0.5 h was found to be 68% in data set [4] and 40% in [5].

Regarding `Oc1ccc(Cn2cnc3ncc(-c4ccc(F)cc4)nc32)cc1`, the remaining at 0.5 h in [4] is 51%; in data set [5] it was 56%.

For `Oc1ccc(Cc2nnc3ccc(-c4ccc(F)cc4)nn23)cc1`, the results for the remaining at 0.5 h in data set [4] and in data set [5] were 50% and 32%, respectively.

Turning to `Cc1nn(C)cc1-c1nn2c([C@H](C)c3ccc4ncccc4c3)nnc2s1`, the IC50 in data set [1] worked out at 0.003 µM; in data set [2] it was 0.2 µM. Moreover, the Ratio IC50 in the data set filed under Homo sapiens is 67.

Consider `Oc1ccc(Cc2nnc3sc(Nc4cccc(Cl)c4)nn23)cc1F`, for which the remaining at 0.5 h in [3] turned out to be 56%.

For the compound `Oc1ccc(Cc2nnc3sc(Nc4cccc(Cl)c4)nn23)cc1Cl`, in [3], the remaining at 0.5 h stood at 63%.

The compound `Cn1cc(Nc2nn3c(C(F)(F)c4ccc5ncccc5c4)nnc3s2)cn1` displayed a Ki in data set [6] of 0.021 µM. In addition, the IC50 in data set [1] worked out at 0.004 µM; in [2] it was 8.07 µM. Moreover, the Ratio IC50 in the data set filed under Homo sapiens came to 2020. Further, the clearance came to 25 mL/min/kg in data set [7], 21 mL/min/kg in data set [13], 14 mL/min/kg in data set [19] and 23 mL/min/kg in data set [25]. Besides, the Vd in data set [8] was 0.7 L/kg; in data set [14], 1 L/kg; in data set [20], 1.6 L/kg; in data set [26] it was 1.2 L/kg. Also, the half-life in data set [9] is 1.4 h; in data set [15] it was 1.8 h; in data set [21], 3.6 h; in data set [27], 2 h. In addition, the highest concentration (Cmax) in data set [10] came to 150 ng/mL; in data set [16], 4800 ng/mL; in data set [22], 1300 ng/mL. For the same compound, the figures for the AUC in data set [11], in [17] and in data set [23] were 0.6 µg/h/mL, 16 µg/h/mL and 9.9 µg/h/mL, respectively. For the same compound, the bioavailability in [12] came to 29%; in [18], 100%; in data set [24] it was 66%. Further, the values for the Activity result (in the data set on SNU-5 [28]; in the data set on SNU-5 [29]; in [32]) were “Dose-dependent effect”, -23.9% and “Non-Toxic”, respectively. Besides, the T/C with SNU-5 [30] was 16.6%; in the data set with SNU-5 [31], 54.2%.

Consider `CC(c1ccc2ncccc2c1)c1nnc2sc(-c3cnn(C)c3)nn12` (racemic), for which the affinity in [6], expressed as Ki, was 0.05 µM. Further, in data set [1], the half-maximal inhibitory concentration (IC50) worked out at 0.03 µM. Further, the figures for the CL free in [33] and in [34] were 3.2 µL/min and 7.4 µL/min, respectively.

`C[C@H](c1ccc2ncccc2c1)c1nnc2sc(-c3cnn(C)c3)nn12` registered a Ki in data set [6] of 0.24 µM. In addition, the results for the IC50 in [1] and in [2] were 0.084 µM and 7.9 µM, respectively. Besides, the CL free in data set [33] is 5.8 µL/min; in data set [34], 7 µL/min. Also, in the data set listed under Homo sapiens, the Ratio IC50 amounted to 95.

Take `Cn1cc(-c2nn3c(Cc4ccc5ncccc5c4)nnc3s2)cn1`: the CL free is 4.8 µL/min in [33] and 6.2 µL/min in data set [34]. For the same compound, the clearance in [35] stood at 24.5 mL/min/kg. The compound also gave a half-life in data set [36] of 1.1 h.

`Clc1cccc(Nc2nn3c(Cc4ccc5ncccc5c4)nnc3s2)c1`: the remaining at 0.5 h in data set [3] was 45%.

In data set [6], `C[C@@H](c1ccc2ncccc2c1)c1nnc2sc(Nc3cnn(C)c3)nn12` had a Ki of 0.02 µM. The IC50 was 0.005 µM in data set [1] and 3 µM in data set [2]. In the data set filed under Homo sapiens, the Ratio IC50 is 600.
